Results from ChEMBL document CHEMBL4118063, “Design, synthesis and evaluation of aromatic heterocyclic derivatives as potent antifungal agents” (Eur J Med Chem, 2017).
In brackets after ≈: the same amount, converted by molar mass.

What was measured:
[1] = molecular target: T1, Lanosterol 14-alpha demethylase (Candida albicans (strain SC5314 / ATCC MYA-2876) (Yeast), UniProt P10613); experiment: Inhibition of CYP51 in Candida albicans ATCC SC5314 assessed as obtusifoliol content at 0.125 ug/ml by GS-MS analysis relative to total sterols (reference value: 0.6%); design: scale not given: the % may be the effect or the level left
[2] = molecular target: T1, Lanosterol 14-alpha demethylase; experiment: Inhibition of CYP51 in Candida albicans ATCC SC5314 assessed as increase in eburicol content by GS-MS analysis
[3] = system: Aspergillus fumigatus; experiment: Antifungal activity against Aspergillus fumigatus GIM 3.524 by broth microdilution method; format: functional
Summary of the method: (§1)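 Serial twofold-style dilution in growth medium per NCCLS broth microdilution guidelines. Compounds dissolved in DMSO before dilution. Fluconazole and itraconazole served as positive controls. MIC was read as the lowest concentration that prevents visible fungal growth.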

[4] = molecular target: T1, Lanosterol 14-alpha demethylase; experiment: Inhibition of CYP51 in Candida albicans ATCC SC5314 assessed as ergosterol content at 0.5 ug/ml by GS-MS analysis relative to total sterols (reference value: 98.7%); design: scale not given: the % may be the effect or the level left; details: at 0.5 µg/mL
[5] = molecular target: T1, Lanosterol 14-alpha demethylase; experiment: Inhibition of CYP51 in Candida albicans ATCC SC5314 assessed as 4,4-dimethyl zymosterol content at 2 ug/ml by GS-MS analysis relative to total sterols; design: scale not given: the % may be the effect or the level left
Summary of the method: (§2)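 C. albicans SC5314 cells exposed to drug at 0.03125–8 µg/mL alongside untreated and fluconazole-treated cells; sterols extracted and analysed by GC-MS with cholesterol as internal standard; each sterol expressed as percent of total sterols.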

[6] = molecular target: T1, Lanosterol 14-alpha demethylase; experiment: Inhibition of CYP51 in Candida albicans ATCC SC5314 assessed as 4,4-dimethyl zymosterol content at 8 ug/ml by GS-MS analysis relative to total sterols; design: scale not given: the % may be the effect or the level left; summary of the method: as §2
[7] = molecular target: T1, Lanosterol 14-alpha demethylase; experiment: Inhibition of CYP51 in Candida albicans ATCC SC5314 assessed as ergosterol content at 8 ug/ml by GS-MS analysis relative to total sterols (reference value: 98.7%); design: scale not given: the % may be the effect or the level left; details: at 8 µg/mL
[8] = molecular target: T1, Lanosterol 14-alpha demethylase; experiment: Inhibition of CYP51 in Candida albicans ATCC SC5314 assessed as obtusifoliol content at 2 ug/ml by GS-MS analysis relative to total sterols (reference value: 0.6%); design: scale not given: the % may be the effect or the level left; details: at 2 µg/mL
[9] = molecular target: T1, Lanosterol 14-alpha demethylase; experiment: Inhibition of CYP51 in Candida albicans ATCC SC5314 assessed as ergosterol content at 0.125 ug/ml by GS-MS analysis relative to total sterols (reference value: 98.7%); design: scale not given: the % may be the effect or the level left
[10] = molecular target: T1, Lanosterol 14-alpha demethylase; experiment: Inhibition of CYP51 in Candida albicans ATCC SC5314 assessed as ergosterol content at 0.03125 ug/ml by GS-MS analysis relative to total sterols (reference value: 98.7%); design: scale not given: the % may be the effect or the level left
[11] = molecular target: T1, Lanosterol 14-alpha demethylase; experiment: Inhibition of CYP51 in Candida albicans ATCC SC5314 assessed as ergosterol content at 2 ug/ml by GS-MS analysis relative to total sterols (reference value: 98.7%); design: scale not given: the % may be the effect or the level left; details: at 2 µg/mL
[12] = molecular target: T1, Lanosterol 14-alpha demethylase; experiment: Inhibition of CYP51 in Candida albicans ATCC SC5314 assessed as eburicol content at 2 ug/ml by GS-MS analysis relative to total sterols (reference value: 0.4%); design: scale not given: the % may be the effect or the level left; details: at 2 µg/mL
[13] = molecular target: T1, Lanosterol 14-alpha demethylase; experiment: Inhibition of CYP51 in Candida albicans ATCC SC5314 assessed as increase in lanosterol content by GS-MS analysis
[14] = system: Candida albicans; experiment: Antifungal activity against Candida albicans ATCC SC5314 by broth microdilution method; format: functional; summary of the method: as §1
[15] = molecular target: T1, Lanosterol 14-alpha demethylase; experiment: Inhibition of CYP51 in Candida albicans ATCC SC5314 assessed as obtusifoliol content at 0.03125 ug/ml by GS-MS analysis relative to total sterols (reference value: 0.6%); design: scale not given: the % may be the effect or the level left
[16] = system: Candida tropicalis; experiment: Antifungal activity against Candida tropicalis cgmcc 2.3739 by broth microdilution method; format: functional; summary of the method: as §1
[17] = system: Candida albicans; experiment: Antifungal activity against fluconazole-resistant Candida albicans strain 100 by broth microdilution method; format: functional
Summary of the method: (§3)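 Broth serial dilution in 96-well plates per NCCLS guidelines; compounds dissolved in DMSO and serially diluted into growth medium; MIC taken as lowest concentration inhibiting visible fungal growth. Fluconazole-resistant clinical C. albicans isolates 100 and 103; fluconazole and itraconazole as positive controls.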

[18] = molecular target: T1, Lanosterol 14-alpha demethylase; experiment: Inhibition of CYP51 in Candida albicans ATCC SC5314 assessed as lanosterol content at 0.125 ug/ml by GS-MS analysis relative to total sterols; design: scale not given: the % may be the effect or the level left
[19] = molecular target: T1, Lanosterol 14-alpha demethylase; experiment: Inhibition of CYP51 in Candida albicans ATCC SC5314 assessed as eburicol content at 0.5 ug/ml by GS-MS analysis relative to total sterols (reference value: 0.4%); design: scale not given: the % may be the effect or the level left; details: at 0.5 µg/mL
[20] = molecular target: T1, Lanosterol 14-alpha demethylase; experiment: Inhibition of CYP51 in Candida albicans ATCC SC5314 assessed as eburicol content at 8 ug/ml by GS-MS analysis relative to total sterols (reference value: 0.4%); design: scale not given: the % may be the effect or the level left; details: at 8 µg/mL
[21] = molecular target: T1, Lanosterol 14-alpha demethylase; experiment: Inhibition of CYP51 in Candida albicans ATCC SC5314 assessed as obtusifoliol content at 0.5 ug/ml by GS-MS analysis relative to total sterols (reference value: 0.6%); design: scale not given: the % may be the effect or the level left; details: at 0.5 µg/mL
[22] = system: Cryptococcus neoformans; experiment: Antifungal activity against Cryptococcus neoformans cgmcc 2.3161 by broth microdilution method; format: functional; summary of the method: as §1
[23] = molecular target: T1, Lanosterol 14-alpha demethylase; experiment: Inhibition of CYP51 in Candida albicans ATCC SC5314 assessed as lanosterol content at 8 ug/ml by GS-MS analysis relative to total sterols; design: scale not given: the % may be the effect or the level left; details: at 8 µg/mL
[24] = molecular target: T1, Lanosterol 14-alpha demethylase; experiment: Inhibition of CYP51 in Candida albicans ATCC SC5314 assessed as obtusifoliol content at 8 ug/ml by GS-MS analysis relative to total sterols (reference value: 0.6%); design: scale not given: the % may be the effect or the level left; details: at 8 µg/mL
[25] = molecular target: T1, Lanosterol 14-alpha demethylase; experiment: Inhibition of CYP51 in Candida albicans ATCC SC5314 assessed as lanosterol content at 2 ug/ml by GS-MS analysis relative to total sterols; design: scale not given: the % may be the effect or the level left; details: at 2 µg/mL
[26] = molecular target: T1, Lanosterol 14-alpha demethylase; experiment: Inhibition of CYP51 in Candida albicans ATCC SC5314 assessed as lanosterol content at 0.5 ug/ml by GS-MS analysis relative to total sterols; design: scale not given: the % may be the effect or the level left; details: at 0.5 µg/mL
[27] = system: Candida albicans; experiment: Antifungal activity against fluconazole-resistant Candida albicans strain 103 by broth microdilution method; format: functional; summary of the method: as §3
[28] = system: Candida albicans; experiment: Antifungal activity against Candida albicans CPCC 400523 by broth microdilution method; format: functional; summary of the method: as §1
[29] = molecular target: T1, Lanosterol 14-alpha demethylase; experiment: Inhibition of CYP51 in Candida albicans ATCC SC5314 assessed as decrease in ergosterol content by GS-MS analysis
[30] = molecular target: T1, Lanosterol 14-alpha demethylase; experiment: Inhibition of CYP51 in Candida albicans ATCC SC5314 assessed as eburicol content at 0.03125 ug/ml by GS-MS analysis relative to total sterols (reference value: 0.4%); design: scale not given: the % may be the effect or the level left
[31] = molecular target: T1, Lanosterol 14-alpha demethylase; experiment: Inhibition of CYP51 in Candida albicans ATCC SC5314 assessed as eburicol content at 0.125 ug/ml by GS-MS analysis relative to total sterols (reference value: 0.4%); design: scale not given: the % may be the effect or the level left

T1 sequence (P10613 whole entry): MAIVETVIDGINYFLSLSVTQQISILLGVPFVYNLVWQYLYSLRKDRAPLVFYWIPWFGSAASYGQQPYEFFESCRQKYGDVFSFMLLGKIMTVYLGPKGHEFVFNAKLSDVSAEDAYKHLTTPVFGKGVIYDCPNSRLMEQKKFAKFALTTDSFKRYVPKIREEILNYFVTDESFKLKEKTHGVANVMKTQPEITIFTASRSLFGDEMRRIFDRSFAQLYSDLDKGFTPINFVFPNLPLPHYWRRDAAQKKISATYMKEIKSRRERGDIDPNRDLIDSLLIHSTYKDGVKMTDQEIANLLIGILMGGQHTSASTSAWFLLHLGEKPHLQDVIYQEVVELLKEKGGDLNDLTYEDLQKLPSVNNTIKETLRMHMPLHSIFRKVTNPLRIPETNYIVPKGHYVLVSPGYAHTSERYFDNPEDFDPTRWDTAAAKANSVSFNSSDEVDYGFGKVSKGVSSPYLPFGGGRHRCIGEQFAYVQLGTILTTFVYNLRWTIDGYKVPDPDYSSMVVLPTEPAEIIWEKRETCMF

For OC(Cn1cncn1)(Cn1cncn1)c1ccc(F)cc1F [FLUCONAZOLE], the Activity [1] was 8.9%, the “inhibition (INH)” value [2] was “Dose-dependent effect” and the MIC [3] was 16 µg/mL (≈ 52.2 µM). For the same molecule, the Activity [4] was 81.4%, the Activity [5] was 15.7% and the Activity [6] was 13%. The Activity [7] was 1.7%, the Activity [8] was 16.1% and the Activity [9] was 88.7%. It also gave an Activity [10] of 95.6%, an Activity [11] of 18.2% and an Activity [12] of 27%. The “inhibition (INH)” value [13] was “Dose-dependent effect”, the MIC [14] was 1 µg/mL (≈ 3.27 µM) and the Activity [15] was 3.6%. The MIC [16] was 0.25 µg/mL (≈ 0.816 µM), the MIC [17] was greater than 64 µg/mL and the Activity [18] was 0.4%. For the same molecule, the Activity [19] was 7.2%, the Activity [20] was 37.2% and the Activity [21] was 6.9%. It also gave an MIC [22] of 4 µg/mL (≈ 13.1 µM), an Activity [23] of 34.8% and an Activity [24] of 13.3%. The Activity [25] was 23%, the Activity [26] was 4.5% and the MIC [27] was greater than 64 µg/mL. The MIC [28] was 2 µg/mL (≈ 6.53 µM), the “inhibition (INH)” value [29] was “Dose-dependent effect” and the Activity [30] was 0.8%. For the same molecule, the Activity [31] was 2%.
